Experimental data reported in ChEMBL document CHEMBL1122782, “Bulky amine analogues of ketoprofen: potent antiinflammatory agents” (J Med Chem, 1984).

Experiments:
Rattus norvegicus [1] = experiment: The mean increase in paw volume was compared between drug treated groups and placebo to calculate the percent inhibition in rats at 0.02 mmol/kg by carrageenan Edema Assay; 50-59; type: functional
Rattus norvegicus [2] = organism: Rattus norvegicus; experiment: Compound was evaluated for highest non-ulcerogenic dose (less than 50% ulcer incidence); type: functional; conditions: read-out: ED50
Summary of the method: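 Taken from the 21-day adjuvant arthritis test in male Sprague-Dawley rats dosed orally each day from the day of adjuvant injection. Small intestines and stomachs were examined for ulceration at the end. The value is the highest dose giving less than 50% ulcer incidence.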

Rattus norvegicus [3] = experiment: Ulcerogenicity was measured in stomach during the 3 week adjuvant arthritis test, no of animals with ulcers out of 8 animals tested at 0.08 mM/kg (32.4 mg) was reported; type: functional
Summary of the method: (§1)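 Male Sprague-Dawley rats (200–230 g) were injected in the plantar tissue of one hind paw with 0.1 mL of 0.6% M. butyricum suspension in heavy mineral oil. Daily oral gavage began on the day of adjuvant injection and ran for the 21 days, with drug suspended in 1% gum tragacanth or a corn oil-water emulsion. At the end the rats were sacrificed and the small intestine and stomach were examined for ulcers. Results are given as animals with ulcers/animals tested.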

Rattus norvegicus [4] = experiment: Ulcerogenicity was measured in intestine during the 3 week adjuvant arthritis test, no of animals with ulcers out of 8 animals tested at 0.08 mM/kg (32.4 mg) was reported; type: functional
Summary of the method: (§2)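 In the 21-day adjuvant arthritis model, male Sprague-Dawley rats (200–230 g) received an M. butyricum mineral-oil suspension into one hind paw. They were dosed daily by gavage from the day of injection. At the end of the study the rats were killed, and the small intestines were examined for ulcers. Results are given as the number of ulcerated animals over the number tested.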

Rattus norvegicus [5] = experiment: Antiinflammatory efficacy is measured by the percent inhibition of paw volume during the 3 week adjuvant arthritis test at 0.08 mM/kg (32.24 mg); type: functional
Summary of the method: (§3)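 Male Sprague-Dawley rats (200–230 g) were used in groups of eight. Each received 0.1 mL of 0.6% M. butyricum in heavy mineral oil into the plantar tissue of one hind paw. Daily oral gavage in 1% gum tragacanth or corn oil-water emulsion began on the injection day and ran 21 days. Total hind paw volume was measured by mercury displacement, and inhibition was taken versus vehicle-treated adjuvant controls.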

Rattus norvegicus [6] = experiment: Ulcerogenicity was measured in stomach during the 3 week adjuvant arthritis test, no of animals with ulcers out of 3 animals tested at 0.32 mM/kg (130 mg) was reported; type: functional; summary of the method: as §1
Rattus norvegicus [7] = experiment: Antiinflammatory efficacy is measured by the percent inhibition of paw volume during the 3 week adjuvant arthritis test at 0.005 mM/kg (2.03 mg); type: functional; summary of the method: as §3
Rattus norvegicus [8] = experiment: Potency relative to phenylbutazone at 0.02 […]; type: functional
Rattus norvegicus [9] = experiment: Ulcerogenicity was measured in intestine during the 3 week adjuvant arthritis test, no of animals with ulcers out of 3 animals tested at 0.32 mM/kg (130 mg) was reported; type: functional; summary of the method: as §2
Rattus norvegicus [10] = experiment: Antiinflammatory efficacy is measured by the weight gain in rats during the 3 week adjuvant arthritis test at 0.08 mM/kg (32.24 mg); type: functional
Summary of the method: (§4)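 Rats were adjuvant-injected (M. butyricum in mineral oil, one hind paw) or given a mineral-oil placebo. They were dosed by gavage daily for 21 days from the injection day, with vehicle only for both control groups, then weighed at the end. Weight gain % = (treated − adjuvant control)/(negative control − adjuvant control) × 100.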

Rattus norvegicus [11] = experiment: The percent inhibition was calculated from the average differences in hind paw volume between the adjuvant injected controls and the adjuvant-injected medicated rats at 0.08 mmol/kg; 90-99; type: functional
Rattus norvegicus [12] = experiment: Antiinflammatory efficacy is measured by the weight gain in rats during the 3 week adjuvant arthritis test at 0.005 mM/kg (2.03 mg); type: functional; summary of the method: as §4
Rattus norvegicus [13] = experiment: Antiinflammatory efficacy is measured by the percent inhibition of paw volume during the 3 week adjuvant arthritis test at 0.02 mM/kg (8.11 mg); type: functional; summary of the method: as §3
Rattus norvegicus [14] = experiment: Antiinflammatory efficacy is measured by the weight gain in rats during the 3 week adjuvant arthritis test at 0.02 mM/kg (8.11 mg); type: functional; summary of the method: as §4
Rattus norvegicus [15] = experiment: Ulcerogenicity was measured in intestine during the 3 week adjuvant arthritis test, no of animals with ulcers out of 4 animals tested at 0.08 mM/kg (35.2 mg) was reported; type: functional; summary of the method: as §2
Rattus norvegicus [16] = experiment: Antiinflammatory efficacy is measured by the percent inhibition of paw volume during the 3 week adjuvant arthritis test at 0.005 mM/kg (2.20 mg); type: functional; summary of the method: as §3
Rattus norvegicus [17] = experiment: Ulcerogenicity was measured in stomach during the 3 week adjuvant arthritis test, no of animals with ulcers out of 4 animals tested at 0.08 mM/kg (35.2 mg) was reported; type: functional; summary of the method: as §1
Rattus norvegicus [18] = experiment: The percent inhibition was calculated from the average differences in hind paw volume between the adjuvant injected controls and the adjuvant-injected medicated rats at 0.08 mmol/kg; 80-89; type: functional
Rattus norvegicus [19] = experiment: Ulcerogenicity was measured in intestine during the 3 week adjuvant arthritis test, no of animals with ulcers out of 4 animals tested at 0.16 mM/kg (70.4 mg) was reported; type: functional; summary of the method: as §2
Rattus norvegicus [20] = experiment: Antiinflammatory efficacy is measured by the percent inhibition of paw volume during the 3 week adjuvant arthritis test at 0.08 mM/kg (35.2 mg); type: functional; summary of the method: as §3
Rattus norvegicus [21] = experiment: Antiinflammatory efficacy is measured by the percent inhibition of paw volume during the 3 week adjuvant arthritis test at 0.02 mM/kg (8.80 mg); type: functional; summary of the method: as §3
Rattus norvegicus [22] = experiment: Antiinflammatory efficacy is measured by the weight gain in rats during the 3 week adjuvant arthritis test at 0.16 mM/kg (70.4 mg); type: functional
Summary of the method: (§5)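 Male Sprague-Dawley rats (200–230 g), eight per group, received 0.1 mL of 0.6% M. butyricum in heavy mineral oil (negative controls: mineral oil) into one hind-paw plantar tissue. Daily gavage in 1% gum tragacanth or corn oil-water emulsion began on the injection day, for 21 days. Weight gain is expressed as (treated − adjuvant control)/(negative control − adjuvant control) × 100.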

Rattus norvegicus [23] = experiment: Antiinflammatory efficacy is measured by the weight gain in rats during the 3 week adjuvant arthritis test at 0.005 mM/kg (2.20 mg); type: functional; summary of the method: as §4
Rattus norvegicus [24] = experiment: Antiinflammatory efficacy is measured by the weight gain in rats during the 3 week adjuvant arthritis test at 0.02 mM/kg (8.80 mg); type: functional; summary of the method: as §4
Rattus norvegicus [25] = experiment: Ulcerogenicity was measured in stomach during the 3 week adjuvant arthritis test, no of animals with ulcers out of 4 animals tested at 0.16 mM/kg (70.4 mg) was reported; type: functional; summary of the method: as §1
Rattus norvegicus [26] = experiment: The mean increase in paw volume was compared between drug treated groups and placebo to calculate the percent inhibition in rats at 0.02 mmol/kg by carrageenan Edema Assay; 40-49; type: functional
Rattus norvegicus [27] = experiment: Antiinflammatory efficacy is measured by the weight gain in rats during the 3 week adjuvant arthritis test at 0.08 mM/kg (35.2 mg); type: functional; summary of the method: as §4
Rattus norvegicus [28] = experiment: Ulcerogenicity was measured in intestine during the 3 week adjuvant arthritis test, no of animals with ulcers out of animals tested at 0.32 mM/kg (141 mg) was reported; toxic; type: functional, organism-based; summary of the method: as §1
Rattus norvegicus [29] = experiment: The percent inhibition was calculated from the average differences in hind paw volume between the adjuvant injected controls and the adjuvant-injected medicated rats at 0.08 mmol/kg; 60-69; type: functional; conditions: Rattus norvegicus
Rattus norvegicus [30] = experiment: Antiinflammatory efficacy is measured by the percent inhibition of paw volume during the 3 week adjuvant arthritis test at 0.08 mM/kg (24.6 mg); type: functional; summary of the method: as §3
Rattus norvegicus [31] = experiment: Ulcerogenicity was measured in intestine during the 3 week adjuvant arthritis test, no of animals with ulcers out of 8 animals tested at 0.41 mM/kg (126 mg) was reported; type: functional; summary of the method: as §1
Rattus norvegicus [32] = experiment: Ulcerogenicity was measured in stomach during the 3 week adjuvant arthritis test, no of animals with ulcers out of 8 animals tested at 0.41 mM/kg (126 mg) was reported; type: functional; summary of the method: as §1
Rattus norvegicus [33] = experiment: Antiinflammatory efficacy is measured by the weight gain in rats during the 3 week adjuvant arthritis test at 0.50 mM/kg (154 mg); type: functional; summary of the method: as §5
Rattus norvegicus [34] = experiment: The mean increase in paw volume was compared between drug treated groups and placebo to calculate the percent inhibition in rats at 0.08 mmol/kg by carrageenan Edema Assay; 40-49; type: functional
Rattus norvegicus [35] = experiment: Ulcerogenicity was measured in stomach during the 3 week adjuvant arthritis test, no of animals with ulcers out of 55 animals tested at 0.50 mM/kg (154 mg) was reported; type: functional; summary of the method: as §1
Rattus norvegicus [36] = experiment: Ulcerogenicity was measured in intestine during the 3 week adjuvant arthritis test, no of animals with ulcers out of 72 animals tested at 0.08 mM/kg (24.6 mg) was reported; type: functional; summary of the method: as §2
Rattus norvegicus [37] = experiment: Ulcerogenicity was measured in stomach during the 3 week adjuvant arthritis test, no of animals with ulcers out of 72 animals tested at 0.08 mM/kg (24.6 mg) was reported; type: functional; summary of the method: as §1
Rattus norvegicus [38] = experiment: Antiinflammatory efficacy is measured by the weight gain in rats during the 3 week adjuvant arthritis test at 0.08 mM/kg (24.6 mg); type: functional; summary of the method: as §4
Rattus norvegicus [39] = experiment: Ulcerogenicity was measured in intestine during the 3 week adjuvant arthritis test, no of animals with ulcers out of 55 animals tested at 0.50 mM/kg (154 mg) was reported; type: functional; summary of the method: as §2
Rattus norvegicus [40] = experiment: The mean increase in paw volume was compared between drug treated groups and placebo to calculate the percent inhibition in rats at 0.08 mmol/kg by carrageenan Edema Assay; 60-69; type: functional
Rattus norvegicus [41] = experiment: The percent inhibition was calculated from the average differences in hind paw volume between the adjuvant injected controls and the adjuvant-injected medicated rats at 0.08 mmol/kg; 70-79; type: functional

CC(CN1CCCCC1CC1CCCCC1)c1cccc(C(O)c2ccccc2)c1 (stereo not drawn)
inhibition in vivo at 20 µmol/kg (Rattus norvegicus [1]): 30%
highest non-ulcerogenic dose (Rattus norvegicus [2]): 8 µmol/kg
Ulcerogenic index (Rattus norvegicus [3]): 1
Ulcerogenic index (Rattus norvegicus [4]): 1
Inhibition (Rattus norvegicus [5]): 110%
Ulcerogenic index (Rattus norvegicus [6]): 1
Inhibition (Rattus norvegicus [7]): 37%
Relative potency (Rattus norvegicus [8]): 8.6%
Ulcerogenic index (Rattus norvegicus [9]): 3
Weight gain (Rattus norvegicus [10]): 67%
inhibition in vivo at 80 µmol/kg (Rattus norvegicus [11]): 90%
Weight gain (Rattus norvegicus [12]): 13%
Inhibition (Rattus norvegicus [13]): 82%
Weight gain (Rattus norvegicus [14]): 36%

CC(CN1CCCCC1CC1CCCCC1)c1cccc(C(O)c2ccc(Cl)cc2)c1 (stereo not drawn)
Ulcerogenic index (Rattus norvegicus [15]): 1
Inhibition (Rattus norvegicus [16]): 64%
Ulcerogenic index (Rattus norvegicus [17]): 0
highest non-ulcerogenic dose (Rattus norvegicus [2]): 1 µmol/kg
inhibition in vivo at 80 µmol/kg (Rattus norvegicus [18]): 80%
Ulcerogenic index (Rattus norvegicus [19]): 3
Inhibition (Rattus norvegicus [20]): 88%
Inhibition (Rattus norvegicus [21]): 70%
Weight gain (Rattus norvegicus [22]): 84%
Weight gain (Rattus norvegicus [23]): 40%
Weight gain (Rattus norvegicus [24]): 69%
Ulcerogenic index (Rattus norvegicus [25]): 0
inhibition in vivo at 20 µmol/kg (Rattus norvegicus [26]): 40%
Weight gain (Rattus norvegicus [27]): 87%
Ulcerogenic index (Rattus norvegicus [28]): Toxic

CCCCC1C(=O)N(c2ccccc2)N(c2ccccc2)C1=O [PHENYLBUTAZONE]
inhibition in vivo at 80 µmol/kg (Rattus norvegicus [29]): 60%
Inhibition (Rattus norvegicus [30]): 66%
Ulcerogenic index (Rattus norvegicus [31]): 2
Ulcerogenic index (Rattus norvegicus [32]): 3
Weight gain (Rattus norvegicus [33]): 41%
inhibition in vivo at 80 µmol/kg (Rattus norvegicus [34]): 40%
Ulcerogenic index (Rattus norvegicus [35]): 17
highest non-ulcerogenic dose (Rattus norvegicus [2]): 40 µmol/kg
Ulcerogenic index (Rattus norvegicus [36]): 11
Ulcerogenic index (Rattus norvegicus [37]): 14
Weight gain (Rattus norvegicus [38]): 21%
Ulcerogenic index (Rattus norvegicus [39]): 36

CC1CN(CC(C)c2cccc(C(=O)c3ccccc3)c2)CC(C)O1 (stereo not drawn)
inhibition in vivo at 80 µmol/kg (Rattus norvegicus [40]): 60%
inhibition in vivo at 80 µmol/kg (Rattus norvegicus [41]): 70%
